Source: ChEMBL document CHEMBL4765342, “Substituted benzothiophene and benzofuran derivatives as a novel class of bone morphogenetic Protein-2 upregulators: Synthesis, anti-osteoporosis efficacies in ovariectomized rats and a zebrafish model, and ADME properties” (Eur J Med Chem, 2020)
Calls of active or inactive are those of the source. The rule behind the calls is not given here.

Columns and labels:
[1] = biological target: Runt-related transcription factor 2 (Mus musculus) (UniProt Q08775); test: Upregulation of Runx2 transcriptional activity in mouse MC3T3-E1 cells transfected with p6OSE2-luc at 10 uM incubated for 48 hrs by firefly luciferase reporter gene assay relative to control; type: cell-based; details: filed as activator
Chain of Runt-related transcription factor 2 (Mus musculus) (Q08775 whole entry): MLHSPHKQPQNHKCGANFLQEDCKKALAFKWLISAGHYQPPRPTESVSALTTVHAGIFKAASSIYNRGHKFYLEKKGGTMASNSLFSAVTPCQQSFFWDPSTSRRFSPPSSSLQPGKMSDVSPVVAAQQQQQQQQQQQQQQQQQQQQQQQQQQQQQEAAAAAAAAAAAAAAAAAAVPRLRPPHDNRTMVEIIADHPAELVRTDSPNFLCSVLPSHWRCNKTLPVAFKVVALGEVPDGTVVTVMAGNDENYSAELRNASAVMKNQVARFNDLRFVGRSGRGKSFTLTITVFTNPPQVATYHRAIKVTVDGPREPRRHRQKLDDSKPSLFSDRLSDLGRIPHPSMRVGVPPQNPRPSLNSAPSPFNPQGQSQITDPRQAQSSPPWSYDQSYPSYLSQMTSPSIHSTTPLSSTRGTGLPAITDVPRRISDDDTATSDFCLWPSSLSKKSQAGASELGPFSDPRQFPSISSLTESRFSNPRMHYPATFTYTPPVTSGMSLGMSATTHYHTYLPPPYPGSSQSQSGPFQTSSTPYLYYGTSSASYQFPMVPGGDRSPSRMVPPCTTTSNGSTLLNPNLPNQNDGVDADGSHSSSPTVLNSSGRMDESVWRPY
In short: (§1)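 MC3T3-E1 cells reverse-transfected in suspension with p6OSE2-luc (Runx2-responsive reporter), 100 ng DNA per well, 10^5 cells/ml in α-MEM with 10% FBS, 37 °C in CO2. After 24 h the medium was replaced with complete medium containing compound, with lovastatin as positive control. Firefly luciferase read after a further 48 h as relative luminescence units. Significance by Dunnett's test.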

MC3T3-E1 = test: Cytotoxicity against mouse MC3T3-E1 cells at 100 uM; type: cell-based; details: mc3t3-e1, 100 µM
[2] = biological target: Runt-related transcription factor 2 (Mus musculus) (UniProt Q08775); test: Upregulation of Runx2 transcriptional activity in mouse MC3T3-E1 cells transfected with p6OSE2-luc at 100 uM incubated for 48 hrs by firefly luciferase reporter gene assay relative to control; type: cell-based; details: filed as activator; in short: as §1
Danio rerio [3] = organism: Danio rerio; test: Antiosteoporotic activity in Zebra fish model of dexamethasone-induced bone loss assessed as increase in BMP-2 expression at 1 uM incubated for 24 hrs in presence of dexamethasone by Western blot analysis; type: functional, organism-based
In short: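 Protein extracts were prepared from untreated, dexamethasone-treated and drug-treated (1 µM, 24 h) zebrafish, and BMP-2 protein was then assessed.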

Danio rerio [4] = organism: Danio rerio; test: (§2) Antiosteoporotic activity in Zebra fish model of dexamethasone-induced bone loss assessed as increase in bone mineralization by measuring increase in integrated optical density 6hpf embryo treated for 72 hrs with dexamethasone followed by incubation with drug and measured after 6 days post-fertilization by alizarin dye based imaging analysis; type: functional, organism-based; details: dose 1-25 µM, time 3.0 day
In short: (§3)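 AB-line zebrafish embryos at 6 hpf held in dexamethasone solution for 72 h, then exposed to drug, and cultured to 6 dpf. Larvae stained with alizarin red, rehydrated, decolorised and photographed. Stained area and integrated optical density were summed over the left-flank branchial bones: cleithrum, compass, opercle and branchiostegal rays. Values expressed relative to untreated controls set at 1.00.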

Rattus norvegicus [5] = test: Antiosteoporotic activity in Sprague-Dawley rat model of OVX-induced bone loss assessed as increase in number of trabeculae at 30 mg/kg, ig administered for 3 months with 1 day break after 6 consecutive days administration; type: functional, organism-based
In short: (§4)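 Female SD rats given bilateral ovariectomy (sham: fat tissue removed instead), adapted 1 week beforehand; dosing began on postoperative day 10, n = 10 per group. Test drugs as 3 mg/mL suspension by gavage; raloxifene hydrochloride at 0.5 mg/mL. Controls got water. Tetracycline 30 mg/kg ip 16 and 3 days before euthanasia. Tibia stained sections give trabecular morphology and TBV%. BMD of L4-6 measured by densitometry under pentobarbital 45 mg/kg anaesthesia. Reported as mean ± SD.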

Rattus norvegicus [6] = test: Antiosteoporotic activity in Sprague-Dawley rat model of OVX-induced bone loss assessed as increase in thickness of trabeculae at 30 mg/kg, ig administered for 3 months with 1 day break after 6 consecutive days administration; type: functional, organism-based; in short: as §4
Rattus norvegicus [7] = test: Antiosteoporotic activity in Sprague-Dawley rat model of OVX-induced bone loss assessed as increase in trabecular bone volume at 30 mg/kg, ig administered for 3 months with 1 day break after 6 consecutive days administration; type: functional, organism-based; in short: as §4
Danio rerio [8] = organism: Danio rerio; test: as §2, with “at 1 to 25 uM” for “by measuring increase in integrated optical density”; type: functional, organism-based; details: dose 1-25 µM, time 3.0 day; in short: as §3
Rattus norvegicus [9] = test: Antiosteoporotic activity in Sprague-Dawley rat model of OVX-induced bone loss assessed as narrowed gap between trabeculae at 30 mg/kg, ig administered for 3 months with 1 day break after 6 consecutive days administration; type: functional, organism-based; in short: as §4
Rattus norvegicus [10] = test: Antiosteoporotic activity in Sprague-Dawley rat model of OVX-induced bone loss assessed as increase in trabecular bone mineral density at 30 mg/kg, ig administered for 3 months with 1 day break after 6 consecutive days administration; type: functional, organism-based; in short: as §4

CC[C@H](C)C(=O)O[C@H]1C[C@@H](C)C=C2C=C[C@H](C)[C@H](CC[C@@H]3C[C@@H](O)CC(=O)O3)[C@H]21 [LOVASTATIN]
Activity [1]: 256% | Activity (MC3T3-E1): Toxic

COc1ccc2cc(C(=O)NCCN(C)C)oc2c1
Activity [2]: 267% | Activity (Danio rerio [3]): Active | Activity (Danio rerio [4]): Dose-dependent effect | Activity (Rattus norvegicus [5]): Active | Activity (Rattus norvegicus [6]): Active | Activity (Rattus norvegicus [7]): Active | Activity (Danio rerio [8]): Active | Activity (Rattus norvegicus [9]): Active | Activity (Rattus norvegicus [10]): Active
